1 compound from ChEMBL document CHEMBL5236549, “Discovery of 2-Sulfinyl-Diazabicyclooctane Derivatives, Potential Oral β-Lactamase Inhibitors for Infections Caused by Serine β-Lactamase-Producing Enterobacterales” (J Med Chem, 2021) can be followed below.

pIC50: −log10 of the molar value. Where only a bound is given, the exact number is not on record here.

Series [1] deals with Klebsiella pneumoniae. Nature of the series: Antibacterial activity against Klebsiella pneumoniae SR200263 assessed as inhibition of bacterial growth incubated for 16 to 24 hrs by CLSI based two-fold serial dilution method. The format is functional. The settings on record: time 16-24 hrs. The essentials:
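CLSI broth microdilution in cation-adjusted Mueller Hinton broth, twofold serial dilutions, about 5 × 10⁴ cfu/well from OD625, 35 °C for 16−20 h. MIC is the lowest concentration with no visible growth.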

In series [2] the test system is Klebsiella pneumoniae. Nature of the series: Antibacterial activity against Klebsiella pneumoniae SR201325 assessed as reduction in bacterial growth by measuring minimum […] concentration incubated for 16 to 24 hrs by CLSI based two-fold serial dilution method. Conditions: time 16-24 hrs. The format is functional. The essentials: (§1)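 Inhibitor twofold serially diluted in cation-adjusted Mueller Hinton broth containing ceftibuten 1 μg/mL. About 5 × 10⁴ cfu/well, 35 °C for 16−20 h. […] N = 1.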

Series [3] can be described thus: AUC in monkey at 5 mg/kg,iv by LC/MS/MS analysis. Conditions: rhesus monkey, in vivo. The format is ADME, organism-based, Macaca mulatta. The arrangement: dose 5 mg/kg, route iv. The essentials:
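Plasma of the parent acid measured by LC/MS/MS (methanol precipitation, positive ESI, external standard); oral values follow prodrug dosing (rat fed, dog and monkey fasted). AUC from 0 h to last time point by linear trapezoid; F from oral AUC versus iv AUC of the parent. N = 2 (rat, dog), N = 3 (monkey, mouse).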

Series [4] relates to Klebsiella pneumoniae. Briefly: Antibacterial activity against Klebsiella pneumoniae ATCC SR201218 assessed as inhibition of bacterial growth incubated for 16 to 20 hrs by CLSI based two-fold serial dilution method.
Series [5] relates to Escherichia coli. Briefly: Antibacterial activity against Escherichia coli ATCC SR09613 assessed as inhibition of bacterial growth incubated for 16 to 20 hrs by CLSI based two-fold serial dilution method.
Series [6] is described as follows: Total clearance in dog at 5 mg/kg,iv by LC/MS/MS analysis. The format is ADME, organism-based, Canis lupus familiaris. Conditions: in vivo. The essentials: (§2)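 Intravenous dosing (mouse 10, rat 1, dog 5, monkey 5 mg/kg); plasma quantified by LC/MS/MS after methanol precipitation with external standard; AUC by linear trapezoidal approximation; CLtot = dose/AUC.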

Series [7] deals with Enterobacter cloacae. Briefly: Antibacterial activity against Enterobacter cloacae SR200030 assessed as reduction in bacterial growth by measuring minimum […] concentration incubated for 16 to 24 hrs by CLSI based two-fold serial dilution method. The format is functional. The settings on record: time 16-24 hrs. The essentials: as §1
Series [8] is described as follows: Total clearance in monkey at 5 mg/kg,iv by LC/MS/MS analysis. The format is ADME, organism-based, Macaca mulatta. The settings on record: rhesus monkey, in vivo. The method, boiled down:
as §2

The nature of series [9]: Inhibition of bacterial beta-lactamase CMY-2 using nitrocefin as substrate incubated for 20 mins. The arrangement: species or system Bacteria. The essentials: (§3)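 Nitrocefin hydrolysis read by absorbance. Enzyme titrated to give about 0.2 absorbance change over the no-enzyme control. Enzyme added to nitrocefin (final 50 μg/mL) plus inhibitor, no preincubation, read after 20 min at 35 °C. IC50 is 50% reduction of hydrolysis. N = 1.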

Series [10] can be described thus: Inhibition of bacterial beta-lactamase KPC-2 using nitrocefin as substrate incubated for 20 mins. The arrangement: species or system Bacteria. The essentials: as §3
Series [11] has as its system Klebsiella pneumoniae. Briefly: Antibacterial activity against Klebsiella pneumoniae SR09635 assessed as inhibition of bacterial growth incubated for 16 to 20 hrs by CLSI based two-fold serial dilution method.
The test system of series [12] is Klebsiella pneumoniae. Briefly: Antibacterial activity against Klebsiella pneumoniae SR100758 assessed as reduction in bacterial growth by measuring minimum […] concentration incubated for 16 to 24 hrs by CLSI based two-fold serial dilution method. The format is functional. Conditions: time 16-24 hrs. The method, boiled down:
as §1

For series [13], the system named is Enterobacter cloacae. Nature of the series: Antibacterial activity against Enterobacter cloacae SR100108 assessed as inhibition of bacterial growth incubated for 16 to 20 hrs by CLSI based two-fold serial dilution method.
Series [14] concerns Escherichia coli. Briefly: Antibacterial activity against Escherichia coli ATCC SR09613 assessed as reduction in bacterial growth by measuring minimum […] concentration incubated for 16 to 24 hrs by CLSI based two-fold serial dilution method. The format is functional. Conditions: time 16-24 hrs. The method, boiled down:
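MPC₁ by broth microdilution: twofold serial dilutions of inhibitor in cation-adjusted Mueller Hinton broth containing ceftibuten at 1 μg/mL. Inoculum about 5 × 10⁴ cfu/well final, set from OD625. Incubation at 35 °C for 16−20 h. […] N = 1.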

Series [15] deals with Klebsiella pneumoniae. Briefly: Antibacterial activity against Klebsiella pneumoniae SR200263 assessed as reduction in bacterial growth by measuring minimum […] concentration incubated for 16 to 20 hrs by CLSI based two-fold serial dilution method. The settings on record: time 16-20 hrs.
Series [16] has as its system Klebsiella pneumoniae. Briefly: Antibacterial activity against Klebsiella pneumoniae SR200487 assessed as reduction in bacterial growth by measuring minimum […] concentration incubated for 16 to 20 hrs by CLSI based two-fold serial dilution method. Conditions: time 16-20 hrs.

As usually defined, the MIC is the least concentration at which growth counts as inhibited. Usually AUC stands for concentration integrated over time. As a reminder, the clearance is the volume of plasma or blood freed of the substance per unit of time. The pIC50 is −log10 of the IC50, conventionally taken in molar units. As to `C[S@@+]([O-])[C@@H]1CC[C@@H]2CN1C(=O)N2O[C@H](F)C(=O)[O-].[Na+]`, the MIC is 32 mg/L in series [1]; > 32 mg/L in series [4]; 32 mg/L in [5]; 32 mg/L in series [11]; > 32 mg/L in series [13]. For the same compound, the MPC was found to be 2 µg/mL in [2]; 4 µg/mL in series [7]; 0.25 µg/mL in series [12]; 0.125 µg/mL in [14]; 0.125 µg/mL in [15]; 0.5 µg/mL in series [16]. Moreover, the exposure (AUC) in series [3] turned out to be 13.8 µg·h/mL. In addition, the clearance in series [6] is 0.258 L/h/kg; in series [8] it was 0.369 L/h/kg. In addition, the pIC50 is 7.55 in series [9] and 7.85 in series [10].
